Test results taken from ChEMBL document CHEMBL1149177, “Meta-substituted aryl(thio)ethers as potent partial agonists (or antagonists) for the histamine H3 receptor lacking a nitrogen atom in the side chain” (J Med Chem, 2004).
pEC50, pKi: −log10 of the molar value.

Tests used:
[1] = target: Histamine H3 receptor (Rattus norvegicus, UniProt Q9QYN8); test: In vitro inhibitory activity against histamine H3 receptor using [3H]histamine as radioligand from rat cerebral cortex synaptosomes; assay type: subcellular, Brain
In short: (§1)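 Rat cerebral cortex synaptosomes preincubated 30 min at 37 °C with L-[3H]histidine to label histamine stores; K+-evoked depolarization-induced [3H]histamine release measured. Intrinsic activity taken as maximal inhibition by test substance relative to that from histamine (1 μM). Antagonism read as blockade of the histamine effect, expressed as Ki.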

[2] = test system: Mus musculus; test: In vivo inhibition of brain N-methyl-histamine formation in mice when administered perorally in presence of oxalate salt; assay type: functional; conditions: po
In short: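 Male Swiss mice (18–22 g), groups of 6–12, given oxalate salt orally as solution or suspension in 1% methylcellulose. Cerebral cortex taken 90 min after dosing, homogenized in ice-cold 0.4 N perchloric acid. Nτ-methylhistamine measured by radioimmunoassay. Agonist maximal effect referenced to imetit 10 mg/kg; antagonist maximal effect referenced to thioperamide 10 mg/kg. ED50 given as free base.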

[3] = species: Mus musculus; test: Intrinsic activity was determined inhibition of brain N-mehtylhistamine formation in mice relative to imetit; assay type: functional
In short: (§2)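 Oxalate salt given orally as solution or suspension in 1% methylcellulose to groups of 6–12 male Swiss mice (18–22 g); doses 0.15–30 mg/kg. Cerebral cortex taken 90 min later, homogenized in ice-cold 0.4 N perchloric acid, Nτ-methylhistamine measured by radioimmunoassay. Agonist maxima referenced to imetit 10 mg/kg; antagonist maxima to thioperamide 10 mg/kg; ED50 as free base.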

[4] = species: Cavia porcellus; test: Tested for activity of compound against neurogenic contractions of guinea pig jejunum; Potent antagonist; assay type: functional; conditions: filed as antagonist
[5] = target: Histamine H3 receptor (Mus musculus) (UniProt P58406); test: Activity against Histamine H3 receptor mediated inhibition of [3H]norepinephrine release from mouse brain; Partial agonist; assay type: functional; conditions: filed as partial agonist
[6] = target: Histamine H3 receptor (Rattus norvegicus) (UniProt Q9QYN8); test: In vitro intrinsic activity against histamine H3 receptor using [3H]histamine as radioligand from rat cerebral cortex synaptosomes with respect to histamine; No detectable agonism.; assay type: functional, subcellular; conditions: Brain; in short: as §1
[7] = species: Rattus norvegicus; test: In vitro effective concentration of compound required to reduce histamine release from rat synaptosomes; assay type: functional; conditions: Brain; in short: as §1
[8] = test system: Mus musculus; test: In vivo Intrinsic activity inhibition of brain N-mehtylhistamine formation in mice relative to imetit; Antagonist.; assay type: functional; in short: as §2
[9] = target: Histamine H3 receptor (Rattus norvegicus) (UniProt Q9QYN8); test: In vitro intrinsic activity against histamine H3 receptor using [3H]histamine as radioligand from rat cerebral cortex synaptosomes with respect to histamine; assay type: subcellular; conditions: Brain; in short: as §1
[10] = target: Histamine H3 receptor (Cavia porcellus) (UniProt Q9JI35); test: Tested for activity of compound against histamine H3 receptor in guinea pig ileum; Antagonist; assay type: functional, tissue-based; conditions: filed as antagonist
[11] = target: Histamine H3 receptor (Homo sapiens) (UniProt Q9Y5N1); test: Agonistic activity against histamine H3 receptor; Partial agonist; assay type: functional; conditions: filed as partial agonist
[12] = target: Histamine H3 receptor (Mus musculus) (UniProt P58406); test: Tested for activity against histamine H3 receptor in vivo in mice; Weak agonist; assay type: functional, organism-based; conditions: filed as partial agonist; in short: as §2
[13] = target: Histamine H3 receptor (Homo sapiens) (UniProt Q9Y5N1); test: Tested for activity against histamine H3 receptor; Weak antagonist; assay type: functional; conditions: filed as antagonist
[14] = target: Histamine H3 receptor (Homo sapiens) (UniProt Q9Y5N1); test: Tested in vivo for activity against histamine H3 receptor; Full agonist; assay type: functional, organism-based; conditions: filed as agonist; in short: as §2
[15] = target: Histamine H3 receptor (Rattus norvegicus) (UniProt Q9QYN8); test: In vitro activity against histamine H3 receptor in rat synaptosomes; Partial agonist; assay type: functional, subcellular; conditions: Brain; filed as partial agonist; in short: as §1
[16] = target: Histamine H3 receptor (Cavia porcellus) (UniProt Q9JI35); test: In vitro activity against histamine H3 receptor in guinea pig ileum; Antagonist; assay type: functional, tissue-based; conditions: filed as antagonist

Chain of Histamine H3 receptor (Mus musculus) (P58406 whole entry): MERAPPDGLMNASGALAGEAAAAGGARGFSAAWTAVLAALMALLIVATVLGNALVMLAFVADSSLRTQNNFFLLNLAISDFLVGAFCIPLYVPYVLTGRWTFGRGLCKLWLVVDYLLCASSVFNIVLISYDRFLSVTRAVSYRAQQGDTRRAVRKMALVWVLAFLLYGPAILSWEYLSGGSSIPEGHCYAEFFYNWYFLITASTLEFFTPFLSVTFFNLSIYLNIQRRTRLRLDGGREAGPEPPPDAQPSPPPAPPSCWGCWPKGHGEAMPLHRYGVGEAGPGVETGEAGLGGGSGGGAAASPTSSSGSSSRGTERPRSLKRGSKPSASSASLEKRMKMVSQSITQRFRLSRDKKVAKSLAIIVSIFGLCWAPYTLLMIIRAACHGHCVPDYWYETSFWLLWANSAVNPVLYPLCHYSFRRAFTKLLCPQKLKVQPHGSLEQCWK
Chain of Histamine H3 receptor (Q9QYN8 whole entry): as the sequence (P58406 whole entry) above, with A15T, T286A, G290A, H387R, V389I counted along it
Chain of Histamine H3 receptor (Rattus norvegicus) (Q9QYN8 whole entry): as the sequence (P58406 whole entry) above, with A15T, T286A, G290A, H387R, V389I counted along it
Chain of Histamine H3 receptor (Homo sapiens) (Q9Y5N1 whole entry): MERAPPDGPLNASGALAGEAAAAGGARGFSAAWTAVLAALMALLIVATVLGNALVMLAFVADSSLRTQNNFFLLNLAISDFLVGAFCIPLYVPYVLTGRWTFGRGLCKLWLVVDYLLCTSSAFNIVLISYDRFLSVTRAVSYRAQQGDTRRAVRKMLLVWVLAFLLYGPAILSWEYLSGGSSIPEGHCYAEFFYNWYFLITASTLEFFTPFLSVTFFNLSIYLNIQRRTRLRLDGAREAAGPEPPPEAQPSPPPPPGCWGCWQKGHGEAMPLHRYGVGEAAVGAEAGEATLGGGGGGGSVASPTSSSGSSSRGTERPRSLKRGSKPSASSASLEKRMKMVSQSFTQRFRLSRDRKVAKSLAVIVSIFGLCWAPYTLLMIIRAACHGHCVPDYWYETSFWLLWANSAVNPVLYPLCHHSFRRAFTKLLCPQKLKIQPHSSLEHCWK
Chain of Histamine H3 receptor (Cavia porcellus) (Q9JI35 whole entry): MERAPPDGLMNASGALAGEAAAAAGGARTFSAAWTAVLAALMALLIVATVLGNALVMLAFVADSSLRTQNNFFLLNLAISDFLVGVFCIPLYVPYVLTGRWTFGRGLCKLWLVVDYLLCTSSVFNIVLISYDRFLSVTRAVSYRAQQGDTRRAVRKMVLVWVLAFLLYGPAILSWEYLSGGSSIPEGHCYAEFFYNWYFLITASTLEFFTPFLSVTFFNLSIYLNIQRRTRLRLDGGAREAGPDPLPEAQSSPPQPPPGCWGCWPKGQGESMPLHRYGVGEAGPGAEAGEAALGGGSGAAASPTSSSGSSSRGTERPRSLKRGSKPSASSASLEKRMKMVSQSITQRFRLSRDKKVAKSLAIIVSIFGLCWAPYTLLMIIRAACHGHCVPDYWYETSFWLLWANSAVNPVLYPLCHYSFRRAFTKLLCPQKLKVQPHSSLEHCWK

Question: `FC(F)(F)c1cccc(SCCCc2c[nH]cn2)c1` was tested. Which pKi [1] did it give?
Answer: Its pKi is 7.42.

Question: What about the ED50 [2] of the same compound?
Answer: The ED50 was over 10 mg/kg.

Question: How did the pKi [1] turn out when `FC(F)(F)c1cc(OCCCc2c[nH]cn2)cc(C(F)(F)F)c1` was run?
Answer: Its pKi is 6.94.

Question: And the Intrinsic activity [3]?
Answer: The Intrinsic activity was 0.

Question: And the ED50 [2]?
Answer: The ED50 was 4.8 mg/kg.

Question: How did the pKi [1] turn out when `N#Cc1cccc(OCCCc2cnc[nH]2)c1` was run?
Answer: Its pKi is 6.97.

Question: And the ED50 [2]?
Answer: Its ED50 is over 10 mg/kg.

Question: Which Intrinsic activity [3] does the source give for `FC(F)(F)c1cccc(OCCCCc2c[nH]cn2)c1` here?
Answer: Its Intrinsic activity is 0.7.

Question: With `NC[C@H]1CC[C@H](c2c[nH]cn2)O1` as the compound, how does the Activity [4] read?
Answer: Its Activity is “Antagonist”.

Question: And the Activity [5]?
Answer: Its Activity is “Partial agonist”.

Question: Which Activity [4] does the source give for `NCC[C@@H]1C[C@@H]1c1c[nH]cn1` here?
Answer: Its Activity is “Antagonist”.

Question: What about the Activity [5] of the same compound?
Answer: The Activity was “Partial agonist”.

Question: Which results are given for `FC(F)(F)c1cccc(OCCCc2c[nH]cn2)c1`?
Answer: Intrinsic activity [6]: 0.4; pKi [1]: 8.08; Intrinsic activity [3]: 1; ED50 [2]: 0.6 mg/kg; pEC50 [7]: 7.01

Question: How did the pKi [1] turn out when `CC(C)(C)c1cccc(OCCCc2cnc[nH]2)c1` was run?
Answer: Its pKi is 7.66.

Question: What does the source list for `FC(F)(F)c1cccc(OCCc2c[nH]cn2)c1`?
Answer: pKi [1]: 7.74; ED50 [2]: < 10 mg/kg; Intrinsic activity [8]: 0

Question: With `CCc1cccc(OCCCc2c[nH]cn2)c1` as the compound, how does the Intrinsic activity [3] read?
Answer: Its Intrinsic activity is 0.85.

Question: And the Intrinsic activity [9]?
Answer: The Intrinsic activity was 0.2.

Question: And the ED50 [2]?
Answer: Its ED50 is about 1 mg/kg.

Question: `FC(F)(F)c1ccccc1OCCCc1c[nH]cn1` was tested. Which pKi [1] did it give?
Answer: The pKi was about 6.30.

Question: What about the ED50 [2] of the same compound?
Answer: The ED50 was over 10 mg/kg.

Question: How did the Activity [10] turn out when `CC(C)CNC(=O)OCCCc1c[nH]cn1` was run?
Answer: The Activity was “Antagonist”.

Question: Which ED50 [2] does the source give for `S=C(NC1CCCCC1)N1CCC(c2cnc[nH]2)CC1` [THIOPERAMIDE] here?
Answer: The ED50 was 1 mg/kg.

Question: `CC(C)(C)CNC(=O)OCCCc1c[nH]cn1` was tested. Which Activity [10] did it give?
Answer: The Activity was “Antagonist”.

Question: Which ED50 [2] does the source give for `c1ccc(OCCCc2c[nH]cn2)cc1` here?
Answer: The ED50 was over 10 mg/kg.

Question: Which results are given for `NCCCCCc1c[nH]cn1`?
Answer: Activity [4]: Antagonist; Activity [5]: Partial agonist

Question: `FC(F)(F)c1cccc(CCCCc2c[nH]cn2)c1` was tested. Which pKi [1] did it give?
Answer: Its pKi is 7.42.

Question: What about the Intrinsic activity [3] of the same compound?
Answer: The Intrinsic activity was 0.

Question: What about the ED50 [2] of the same compound?
Answer: The ED50 was 6.5 mg/kg.

Question: How did the pKi [1] turn out when `CCc1cccc(OCCCc2cnc[nH]2)c1` was run?
Answer: Its pKi is 7.82.

Question: `Cc1cccc(OCCCc2cnc[nH]2)c1` was tested. Which pKi [1] did it give?
Answer: Its pKi is 7.43.

Question: And the ED50 [2]?
Answer: Its ED50 is over 10 mg/kg.

Question: What does the source list for `C[C@@H](N)Cc1c[nH]cn1`?
Answer: Activity [4]: Antagonist; Activity [5]: Partial agonist

Question: How did the Intrinsic activity [3] turn out when `FC(F)(F)c1cccc(SCCc2c[nH]cn2)c1` was run?
Answer: Its Intrinsic activity is 0.7.

Question: And the Intrinsic activity [9]?
Answer: The Intrinsic activity was 0.4.

Question: And the ED50 [2]?
Answer: Its ED50 is 0.94 mg/kg.

Question: For `CC(C)c1cccc(OCCCc2c[nH]cn2)c1`, which Intrinsic activity [3] is on record?
Answer: Its Intrinsic activity is 0.82.

Question: And the Intrinsic activity [9]?
Answer: Its Intrinsic activity is 0.3.

Question: What about the ED50 [2] of the same compound?
Answer: Its ED50 is 0.5 mg/kg.

Question: Which Activity [11] does the source give for `Ic1ccc(COCCCc2c[nH]cn2)cc1` here?
Answer: The Activity was “Partial agonist”.

Question: Which results are given for `CC(C)(C)NC(=O)OCCCc1c[nH]cn1`?
Answer: Activity [12]: Partial agonist; Activity [10]: Antagonist

Question: `c1nc(CC2CCNCC2)c[nH]1` was tested. Which Activity [4] did it give?
Answer: Its Activity is “Antagonist”.

Question: What about the Activity [5] of the same compound?
Answer: The Activity was “Partial agonist”.

Question: With `C[C@H]1NCC[C@@H]1c1c[nH]cn1` as the compound, how does the Activity [4] read?
Answer: The Activity was “Antagonist”.

Question: And the Activity [5]?
Answer: The Activity was “Partial agonist”.

Question: Which Intrinsic activity [3] does the source give for `O=[N+]([O-])c1cccc(OCCCc2c[nH]cn2)c1` here?
Answer: The Intrinsic activity was 0.61.

Question: What about the Intrinsic activity [9] of the same compound?
Answer: Its Intrinsic activity is 0.1.

Question: And the ED50 [2]?
Answer: Its ED50 is 1.1 mg/kg.

Question: `N=C(N)CCCc1c[nH]cn1` was tested. Which Activity [4] did it give?
Answer: The Activity was “Antagonist”.

Question: What about the Activity [5] of the same compound?
Answer: Its Activity is “Partial agonist”.

Question: `CC(=O)c1cccc(OCCCc2cnc[nH]2)c1` was tested. Which pKi [1] did it give?
Answer: The pKi was 7.70.

Question: How did the Activity [10] turn out when `CC(NC(=O)OCCCc1c[nH]cn1)C(C)(C)C` (stereo not drawn) was run?
Answer: The Activity was “Antagonist”.

Question: How did the pKi [1] turn out when `Brc1cccc(OCCCc2cnc[nH]2)c1` was run?
Answer: Its pKi is 7.72.

Question: Which results are given for `CC(C)NC(=O)OCCCc1c[nH]cn1`?
Answer: Activity [13]: Partial antagonist; Activity [10]: Antagonist

Question: With `CC(C)(C)CCOCCCc1c[nH]cn1` as the compound, how does the Activity [14] read?
Answer: Its Activity is “Agonist”.

Question: `CC(C)c1cccc(OCCCc2cnc[nH]2)c1` was tested. Which pKi [1] did it give?
Answer: Its pKi is 7.54.

Question: Which Intrinsic activity [3] does the source give for `FC(F)(F)c1ccc(OCCCc2c[nH]cn2)cc1` here?
Answer: Its Intrinsic activity is 0.

Question: And the ED50 [2]?
Answer: The ED50 was 0.6 mg/kg.

Question: How did the Activity [4] turn out when `N=C(N)SCCc1c[nH]cn1` was run?
Answer: The Activity was “Antagonist”.

Question: And the Activity [5]?
Answer: Its Activity is “Partial agonist”.

Question: Which results are given for `CC(=O)c1cccc(OCCCc2c[nH]cn2)c1`?
Answer: Intrinsic activity [3]: 0.9; Intrinsic activity [9]: 0.15; ED50 [2]: 0.4 mg/kg

Question: `O=[N+]([O-])c1cccc(OCCCc2cnc[nH]2)c1` was tested. Which pKi [1] did it give?
Answer: The pKi was 8.03.

Question: `N#Cc1ccc(OCCCc2c[nH]cn2)cc1` was tested. Which Intrinsic activity [3] did it give?
Answer: The Intrinsic activity was 0.

Question: And the ED50 [2]?
Answer: The ED50 was 0.54 mg/kg.

Question: Which Intrinsic activity [6] does the source give for `Brc1cccc(OCCCc2c[nH]cn2)c1` here?
Answer: Its Intrinsic activity is under 0.1.

Question: What about the ED50 [2] of the same compound?
Answer: Its ED50 is over 10 mg/kg.

Question: `CC(C)CCOCCCc1c[nH]cn1` was tested. Which Activity [14] did it give?
Answer: The Activity was “Agonist”.

Question: And the Activity [15]?
Answer: The Activity was “Partial agonist”.

Question: What about the Activity [16] of the same compound?
Answer: Its Activity is “Antagonist”.

Question: For `CC(C)(C)c1cccc(OCCCc2c[nH]cn2)c1`, which Intrinsic activity [3] is on record?
Answer: Its Intrinsic activity is 0.78.

Question: And the Intrinsic activity [9]?
Answer: The Intrinsic activity was 0.28.

Question: What about the ED50 [2] of the same compound?
Answer: The ED50 was 0.8 mg/kg.
